Measured values: PubChem BioAssay
Active and inactive are the calls of the source.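 Rule for the calls, unless noted: active = inhibition above 20% together with a positive visual image hit; inconclusive = visual image hit but inhibition not above 20%; inactive = no visual image hit.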

Key:
[1] = inhibitors of TNFa-induced NFkB p65 translocation, primary screen, imaging, HUVEC, MLSMR starter and 10KST1 sets (AID 438); conditions: HUVEC TNFa-induced p65 nuclear translocation; cell count: measured here: nuclei count (cytotoxicity indicator), at 2.08 µM; inhibition: at 2 µM, stronger effect = higher value, 0% TNFa-plus-vehicle, 100% no-TNFa wells;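 note: compound added about 3h40 before a 20 min TNFalpha stimulation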;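 for inhibition: signal is the nuclear over cytoplasmic p65 intensity ratio per well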
[2] = endothelial E-selectin expression blockers – imaging, HUVEC, immunofluorescence, MLSMR starter and 10KST1 sets, primary screen (AID 487;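 active = visually confirmed hit in the image check and inhibition above 20%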;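 for inhibition: signal is fraction of cell area covered by stained E-selectin grains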;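 for nuclei count: 100% = median nuclei count of all wells on the same plate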); conditions: HUVEC TNFalpha-induced E-selectin immunofluorescence imaging, at 2 µM; inhibition: stronger effect = higher value; nuclei count: measured here: cell number, toxicity
[3] = Primary imaging screen for DUSP6 inhibitors that restore phospho-Erk in transfected HeLa cells, chemical complementation (AID 609;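 active = compounds giving at least 50% inhibition in the cell-based MKP-3 phosphatase rescue imaging test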;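 for inhibition: phospho-Erk level distribution per well compared with pooled transfected vehicle control wells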); conditions: HeLa MKP-3 transfected, phospho-Erk imaging KS statistic, at 10 µM, cells stimulated with TPA for 15 min
[4] = molecular target: Dual specificity protein phosphatase 6 (Homo sapiens) (UniProt Q16828); assay: as above; conditions: HeLa MKP-3 transfected, phospho-Erk imaging KS statistic; at 10 µM; stronger effect = higher value; cells stimulated with TPA for 15 min
[5] = molecular target: Voltage-gated potassium channel subunit beta-2 (Rattus norvegicus) (UniProt P62483); assay: inhibitors of rat Kvbeta2 reductase activity – biochemical, NADPH fluorescence, primary screen (AID 622;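 active = fluorescence slope higher than the sample average by over 3 SD, cut at about -0.22 in these data, passing the limit was not always enough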;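 note: slope of raw intensity against log time taken from 70 to 1610 s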); conditions: recombinant KvBeta, 4-cyanobenzaldehyde reduction, at 10 µM, stronger effect = higher value
[6] = molecular target: Voltage-gated potassium channel subunit beta-2 (Rattus norvegicus) (UniProt P62483); assay: enhancers of rat Kvbeta2 NADPH turnover – biochemical, NADPH fluorescence, primary screen (AID 623;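 active = NADPH fluorescence slope more negative than the mean of all samples by about 3 SD, 99.7% confidence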;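 note: fluorescence intensity change per second fitted from 20 to 320 s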); conditions: Recombinant KvBeta, NADPH fluorescence decrease slope, 10 min; at 10 µM; stronger effect = lower value
[7] = molecular target: Alpha-2C adrenergic receptor (Homo sapiens) (UniProt P18825); assay: compounds altering alpha2C-coupled GIRK flux – cell-based, HEK293 alpha2C/GIRK1/2, thallium flux, primary screen (AID 624;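 active = fluorescence slope after compound addition differing from the mean of all screened samples at 99.7% confidence, in either direction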;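 note: slope of fluorescence ratio to pre-addition baseline per second over 15 to 24 s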); conditions: thallium flux BTC fluorescence, at 10 µM, actives lie on both sides
[8] = inhibitors of larval lipid processing in zebrafish, primary screen, whole organism, PED6 fluorescence, gall bladder and intestine (AID 686;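 active = a full or partial loss of lipid-probe fluorescence in the fish gall bladder, intestine or both, judged by eye; inactive = no fluorescence loss, or compound toxic to the fish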;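 note: larvae 5 to 7 days old with five fish per well; signal comes from phospholipase A2 cleavage of quenched PED6 carried via bile; overnight exposure to compound and PED6 before scoring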); conditions: Zebrafish larvae PED6 lipid processing, fluorescence scoring; screened at 20 µM (by protocol)
Method in brief: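 system = live zebrafish larvae aged 5-7 days, whole organism | probe or stimulus = ingested quenched lipid PED6 at 100 nM | doses = 20 µM single dose | timing = overnight exposure | detection = fluorescence microscopy with visual scoring of gall bladder and intestine | read-out = visual per-well fluorescence inhibition score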

[9] = loss of swimming-algae plug formation – whole organism, Chlamydomonas reinhardtii, WT vs cilia-less mutant, absorbance, 96-well, primary screen (AID 463189;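 active = inhibition at or above 50% relative to wild type and mutant plate controls; inactive = inhibition below 50%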;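 note: 0% = wild type cc124 cells in DMSO and 100% = ciliumless bld1 mutant cells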); conditions: Chlamydomonas reinhardtii gravitaxis, OD600 absorbance, 2 days; at 10 µM; stronger effect = higher value
[10] = measured here: cell density z-score
[11] = measured here: nuclear c-Myc green intensity z-score
[12] = measured here: nuclear pErk red intensity z-score, stronger effect = higher value

Sequence of Alpha-2C adrenergic receptor (Homo sapiens) (P18825 whole entry, looked up): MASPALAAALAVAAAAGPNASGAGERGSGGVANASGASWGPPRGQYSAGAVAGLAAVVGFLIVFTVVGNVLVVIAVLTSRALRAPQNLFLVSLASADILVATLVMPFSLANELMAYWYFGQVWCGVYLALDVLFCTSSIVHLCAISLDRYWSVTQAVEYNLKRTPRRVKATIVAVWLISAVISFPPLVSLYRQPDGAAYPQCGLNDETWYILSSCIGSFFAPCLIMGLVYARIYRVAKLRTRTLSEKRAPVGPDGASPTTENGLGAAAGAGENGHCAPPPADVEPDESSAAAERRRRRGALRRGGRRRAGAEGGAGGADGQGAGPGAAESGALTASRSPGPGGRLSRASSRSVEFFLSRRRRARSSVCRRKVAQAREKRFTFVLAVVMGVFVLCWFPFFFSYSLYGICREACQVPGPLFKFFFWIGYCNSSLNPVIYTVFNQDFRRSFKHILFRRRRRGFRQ
Sequence of Dual specificity protein phosphatase 6 (Homo sapiens) (Q16828 whole entry, looked up): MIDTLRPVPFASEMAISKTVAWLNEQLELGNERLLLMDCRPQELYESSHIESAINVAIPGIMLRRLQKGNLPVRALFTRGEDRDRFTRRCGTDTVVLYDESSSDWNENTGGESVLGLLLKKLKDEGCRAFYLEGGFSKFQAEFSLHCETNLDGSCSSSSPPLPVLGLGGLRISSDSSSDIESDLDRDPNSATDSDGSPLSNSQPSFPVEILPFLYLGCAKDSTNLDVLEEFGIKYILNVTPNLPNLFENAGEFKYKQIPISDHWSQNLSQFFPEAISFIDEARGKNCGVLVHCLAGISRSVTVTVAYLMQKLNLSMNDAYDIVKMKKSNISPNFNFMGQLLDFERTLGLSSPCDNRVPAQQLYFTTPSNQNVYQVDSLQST
Sequence of Voltage-gated potassium channel subunit beta-2 (Rattus norvegicus) (P62483 whole entry, looked up): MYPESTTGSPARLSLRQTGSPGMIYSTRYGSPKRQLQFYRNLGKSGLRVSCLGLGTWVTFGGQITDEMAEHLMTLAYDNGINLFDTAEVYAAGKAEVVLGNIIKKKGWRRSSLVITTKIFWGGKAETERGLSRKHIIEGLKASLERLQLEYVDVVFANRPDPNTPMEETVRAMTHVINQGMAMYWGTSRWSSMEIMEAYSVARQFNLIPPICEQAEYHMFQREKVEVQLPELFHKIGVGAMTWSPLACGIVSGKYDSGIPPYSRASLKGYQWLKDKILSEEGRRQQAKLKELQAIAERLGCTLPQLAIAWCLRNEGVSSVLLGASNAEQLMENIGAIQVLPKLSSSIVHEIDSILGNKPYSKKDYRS

Structure (SMILES) | cell count [1] | inhibition [1] | inhibition [2] | nuclei count [2] [%] | z-score [3, 10] | z-score [3, 11] | z-score [3, 12] | inhibition [4] | fluorescence slope [5] | NADPH fluorescence slope [6] | slope [7] | outcome [8] | inhibition [9]
COc1ccccc1OCC(=O)Nc1ccc(S(=O)(=O)Nc2cc(C)nc(C)n2)cc1 | 571 | -6.6% (inactive) | 3% (inactive) | 159 | 0.333 | 1.18 | -0.662 | 4.25% (inactive) | -0.303 (inactive) | 1.9e-05 (inactive) | 0.0043 (inactive) | inactive | -4.91% (inactive)
c1ccc(-c2nnc3n2N=C(c2ccc4c(c2)OCO4)CS3)nc1 | 626 | -5% (inactive) | -177% (inactive) | 144 | 0.439 | 0.912 | 0.545 | -11.5% (inactive) | -0.406 (inactive) | -0.000131 (inactive) | 0.00609 (inactive) | inactive | -7.21% (inactive)
Clc1ccc(-c2nnc3sc(Cc4cccs4)nn23)c(Cl)c1 | 664 | 0.3% (inactive) | -136% (inactive) | 169 | 0.203 | 0.587 | -0.53 | -9.66% (inactive) | -0.43 (inactive) | -0.00015 (inactive) | 0.00477 (inactive) | inactive | 37.7% (inactive)
N#Cc1c(N)sc(=S)c2c1CCCCC2 | 560 | -3.2% (inactive) | -130% (inactive) | 180 | -0.472 | -0.421 | 0.0305 | -0.608% (inactive) | -0.339 (inactive) | 2.8e-06 (inactive) | 0.00229 (inactive) | inactive | 6.84% (inactive)
Cc1nnc(SCc2nc3ccccc3[nH]2)s1 | 417 | -9.9% (inactive) | -178% (inactive) | 172 | 1.08 | -0.712 | -0.186 | -5.89% (inactive) | -0.368 (inactive) | -5.3e-05 (inactive) | 0.00478 (inactive) | inactive | 9.63% (inactive)
Nc1nnc(CSCc2ccc(F)cc2)s1 | 537 | 7% (inactive) | 23.2% (inactive) | 111 | -1.12 | 1.17 | -0.516 | -13.3% (inactive) | -0.473 (inactive) | -2.4e-05 (inactive) | 0.00497 (inactive) | inactive | 3.98% (inactive)
COc1ccccc1C(=O)N1CCN(Cc2ccc3c(c2)OCO3)CC1 | 590 | -14.5% (inactive) | 34.9% (inactive) | 183 | -2.41 | 2.03 | 1 | -15% (inactive) | -0.361 (inactive) | -4e-05 (inactive) | 0.0055 (inactive) | inactive | 12.2% (inactive)
Cc1c(OCc2ccccc2)c(=O)ccn1Cc1ccccc1 | 560 | -7.9% (inactive) | -27.8% (inactive) | 226 | 0.907 | -0.745 | -0.326 | -2.91% (inactive) | -0.379 (inactive) | -2.4e-05 (inactive) | 0.00471 (inactive) | inactive | -5.81% (inactive)
CC(C)CC(=O)Nc1ccccc1N1CCCC1 | 269 | 3.1% (inactive) | -24.3% (inactive) | 101 | -0.814 | 0.661 | -0.804 | 9.39% (inactive) | -0.396 (inactive) | -1.2e-05 (inactive) | 0.0054 (inactive) | inactive | -8.2% (inactive)
CC(=O)N[C@H]1C[C@@H]1c1ccccc1 | 404 | -8.9% (inactive) | 0.6% (inactive) | 103 | 0.812 | -0.111 | -1.93 | 6.04% (inactive) | -0.4 (inactive) | 3.1e-05 (inactive) | 0.00883 (inactive) | inactive | -14.5% (inactive)
CCOC(=O)c1ccc(NC(=O)Cn2nnc3ccccc32)cc1 | 333 | -8.2% (inactive) | -17.3% (inactive) | 84.8 | 0.667 | 0.595 | -0.72 | 7.48% (inactive) | -0.538 (inactive) | -0.000163 (inactive) | 0.0051 (inactive) | inactive | 37.7% (inactive)
CSc1nnc(C)c(=O)[nH]1 | 627 | 3.2% (inactive) | -23.8% (inactive) | 149 | 0.361 | -1.1 | -0.0421 | -1.12% (inactive) | -0.463 (inactive) | -0.000266 (inactive) | 0.00552 (inactive) | inactive | 6% (inactive)
OC(CNCCCN1CCCCC1)COc1ccccc1 (stereo unspecified) | 630 | -6.2% (inactive) | -169% (inactive) | 178 | -0.145 | 0.177 | 0.518 | 17% (inactive) | -0.512 (inactive) | -7.1e-05 (inactive) | 0.00429 (inactive) | inactive | 5.42% (inactive)
COC(=O)c1cc(Br)c(=O)n(Cc2ccc3c(c2)OCO3)c1 | 533 | 2.2% (inactive) | -141% (inactive) | 135 | 0.138 | 0.394 | 1.32 | -14% (inactive) | -0.501 (inactive) | -4.4e-05 (inactive) | 0.00422 (inactive) | inactive | 110% (active)
CCOc1cccc(-c2nn3c(-c4ccccn4)nnc3s2)c1 | 649 | -3.2% (inactive) | -78% (inactive) | 150 | 0.204 | -0.822 | 0.934 | -9.66% (inactive) | -0.427 (inactive) | -4.9e-05 (inactive) | 0.00726 (inactive) | inactive | 23.8% (inactive)
Cc1cc(=O)[nH]c(SCC(=O)c2ccccc2)c1C#N | 391 | -0.9% (inactive) | 1.9% (inactive) | 168 | 2.74 | -1.01 | -0.58 | 13.4% (inactive) | -0.41 (inactive) | -0.000133 (inactive) | 0.00479 (inactive) | inactive | -2.65% (inactive)
Nc1nonc1-c1noc(-c2ccccc2)n1 | 480 | -3.5% (inactive) | -26.8% (inactive) | 122 | 0.154 | 1.08 | -0.0551 | 13.2% (inactive) | -0.516 (inactive) | -3.2e-05 (inactive) | 0.00533 (inactive) | inactive | 33.2% (inactive)
CCCCCc1nc2sc3c(c2c(=O)n1N)CCC3 | 632 | -11.1% (inactive) | 46.3% (inactive) | 166 | -1.49 | 2.03 | 1.67 | -9.7% (inactive) | -0.507 (inactive) | -0.000102 (inactive) | 0.00473 (inactive) | inactive | 68.1% (active)
COc1ccc(/C=C/C2=NC(=C\N(C)C)/C(=O)O2)cc1 | 558 | 0.1% (inactive) | -26.3% (inactive) | 155 | -0.557 | 0.899 | -1.61 | 5.26% (inactive) | -0.303 (inactive) | 4.9e-06 (inactive) | 0.00517 (inactive) | inactive | -3.9% (inactive)
CCOCc1nc(N)[nH]c(=O)c1Cc1ccc(OC(C)C)cc1 | 350 | -14.1% (inactive) | -184% (inactive) | 133 | 0.756 | -0.664 | -2.13 | 17% (inactive) | -0.436 (inactive) | -2e-05 (inactive) | 0.00784 (inactive) | inactive | 23.2% (inactive)
CC1CCc2cc(F)cc3c(O)c(C(=O)NCc4ccco4)c(=O)n1c23 (stereo unspecified) | 531 | -4.5% (inactive) | -39.2% (inactive) | 138 | -0.138 | 1.87 | -4.17 | 5.26% (inactive) | -0.329 (inactive) | 4e-05 (inactive) | 0.00603 (inactive) | inactive | 6.44% (inactive)
CCNc1nc(NC(C)C)nc(N(C#N)C(C)C(=O)N(C)C)n1 (stereo unspecified) | 330 | -31.8% (inactive) | -39.6% (inactive) | 134 | -0.102 | -1.64 | 0.749 | -12.3% (inactive) | -0.445 (inactive) | -0.000124 (inactive) | 0.00585 (inactive) | inactive | 19.9% (inactive)
c1cncc(-c2nnc3sc(C4CCCCC4)nn23)c1 | 507 | -5.5% (inactive) | -138% (inactive) | 106 | 0.167 | -0.011 | 0.328 | 8.31% (inactive) | -0.442 (inactive) | 1.1e-05 (inactive) | 0.00837 (inactive) | inactive | 91.8% (active)
COc1ccc(C2=Nn3c(nnc3-c3ccccn3)SC2)cc1OC | 593 | -10% (inactive) | 60% (inactive) | 100 | 1.34 | 0.0492 | -0.154 | -16.8% (inactive) | -0.476 (inactive) | -0.000137 (inactive) | 0.00709 (inactive) | inactive | 9.28% (inactive)
O=C(O)c1ccc(OCCn2ccnc2)cc1 | 490 | -6.5% (inactive) | -141% (inactive) | 185 | -0.78 | -1.02 | 1.25 | 26.5% (inactive) | -0.473 (inactive) | -0.000213 (inactive) | 0.00534 (inactive) | inactive | 0.065% (inactive)
CCOC(=O)c1[nH]c2ccc(Br)cc2c1NC(=O)CCN1CCN(C(=O)OCC)CC1 | 545 | -23.3% (inactive) | -94.6% (inactive) | 158 | -0.326 | -0.22 | -0.0275 | -7.86% (inactive) | -0.522 (inactive) | -4.7e-05 (inactive) | 0.00482 (inactive) | inactive | 18.6% (inactive)
CC1CC(C(F)(F)F)n2ncnc2N1 (stereo unspecified) | 503 | -3.5% (inactive) | -41.5% (inactive) | 134 | -0.241 | 0.0915 | -0.288 | 13.2% (inactive) | -0.523 (inactive) | -4.4e-05 (inactive) | 0.00582 (inactive) | inactive | 39.7% (inactive)
